Source: ChEMBL document CHEMBL1125657 (J Med Chem, 1991)

Key:
[1] = biological target: T1, Kappa-type opioid receptor (Cavia porcellus, UniProt P41144); assay: Binding affinity against Opioid receptor kappa 1 was measured in the guinea pig brain membranes using [3H]EK in the presence of 1 uM unlabeled DAMGO as radioligand; type: cell membranes, Membrane
Procedure, shortened: (§1)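 Guinea pig brain membranes, using a modified version of a published method. μ sites were labelled with [³H]DAMGO. κ sites were labelled with [³H]EK plus 1 μM unlabeled DAMGO. δ sites were labelled with [³H]DADLE plus 1 μM unlabeled DAMGO. Ki values were derived by displacement.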

[2] = biological target: T2, Mu-type opioid receptor (Cavia porcellus, UniProt P97266); assay: Binding affinity against Opioid receptor mu 1 was measured in the guinea pig brain membranes using [3H]DAMGO as radioligand; type: cell membranes, Membrane; procedure, shortened: as §1
T2 sequence (P97266 whole entry): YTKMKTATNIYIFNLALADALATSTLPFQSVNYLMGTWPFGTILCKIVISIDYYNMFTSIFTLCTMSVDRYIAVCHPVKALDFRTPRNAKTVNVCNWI

[3] = biological target: Opioid receptors; mu & kappa (Homo sapiens) (UniProt P41145+P35372); assay: Ki ratio measured as the ke values of mu receptor/kappa receptor from guinea pig brain membranes.
Chain of Opioid receptors; mu & kappa (Homo sapiens) (P35372 whole entry, looked up): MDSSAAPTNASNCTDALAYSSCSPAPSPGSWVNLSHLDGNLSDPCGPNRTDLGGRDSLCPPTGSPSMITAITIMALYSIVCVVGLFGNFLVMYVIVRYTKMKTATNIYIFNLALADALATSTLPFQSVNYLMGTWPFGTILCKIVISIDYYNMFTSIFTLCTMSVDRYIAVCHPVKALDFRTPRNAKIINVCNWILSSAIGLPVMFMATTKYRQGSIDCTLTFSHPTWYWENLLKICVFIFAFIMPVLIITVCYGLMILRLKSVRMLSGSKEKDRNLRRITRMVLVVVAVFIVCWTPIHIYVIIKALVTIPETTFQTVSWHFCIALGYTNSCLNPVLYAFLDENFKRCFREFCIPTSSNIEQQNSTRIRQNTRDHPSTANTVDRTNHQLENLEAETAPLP
Chain of Opioid receptors; mu & kappa (Homo sapiens) (P41145 whole entry, looked up): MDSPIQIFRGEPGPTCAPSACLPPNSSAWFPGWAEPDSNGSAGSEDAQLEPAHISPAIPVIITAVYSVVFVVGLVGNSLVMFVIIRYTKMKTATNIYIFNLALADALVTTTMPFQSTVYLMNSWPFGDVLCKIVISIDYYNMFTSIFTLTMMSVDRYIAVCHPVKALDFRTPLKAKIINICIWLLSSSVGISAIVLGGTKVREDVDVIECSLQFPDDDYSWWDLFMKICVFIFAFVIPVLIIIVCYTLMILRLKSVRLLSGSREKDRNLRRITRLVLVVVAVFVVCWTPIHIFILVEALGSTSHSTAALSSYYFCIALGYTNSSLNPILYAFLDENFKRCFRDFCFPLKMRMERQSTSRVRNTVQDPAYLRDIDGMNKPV

[4] = biological target: Mu-type opioid receptor (Homo sapiens) (UniProt P35372); assay: Compound was tested for antagonist activity against mu opioid receptor on electrically stimulated guinea pig ileal longitudinal muscle myenteric plexus (GPI) at 100 nM using DAMGO as agonist ligand.; type: functional
Chain of Mu-type opioid receptor (Homo sapiens) (P35372 whole entry): as the sequence (P35372 whole entry, looked up) above
Procedure, shortened: (§2)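 Electrically stimulated guinea pig ileal longitudinal muscle was used for μ agonists (M, DAMGO) and κ agonists (EK, U50488H). Mouse vas deferens was used for δ agonists (DADLE, DPDPE). Antagonist at 100 nM unless specified, preincubated 15 min. Agonist concentration-response curves were run without and then with antagonist in the same tissue, giving IC50s. Ke = [antagonist]/(IC50 ratio − 1).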

[5] = tested on: Kappa-type opioid receptor; assay: Compound was tested for antagonist activity against kappa opioid receptor on electrically stimulated guinea pig ileal longitudinal muscle myenteric plexus (GPI) at 100 nM using EK as agonist ligand.; type: functional; procedure, shortened: as §2
[6] = biological target: Delta-type opioid receptor (Mus musculus) (UniProt P32300); assay: Binding affinity of compound was measured against Opioid receptor delta 1 in mouse vas deferens (MVD) smooth muscle preparation at 100 nM using DADLE as standard agonist; procedure, shortened: as §2
Chain of Delta-type opioid receptor (Mus musculus) (P32300 whole entry): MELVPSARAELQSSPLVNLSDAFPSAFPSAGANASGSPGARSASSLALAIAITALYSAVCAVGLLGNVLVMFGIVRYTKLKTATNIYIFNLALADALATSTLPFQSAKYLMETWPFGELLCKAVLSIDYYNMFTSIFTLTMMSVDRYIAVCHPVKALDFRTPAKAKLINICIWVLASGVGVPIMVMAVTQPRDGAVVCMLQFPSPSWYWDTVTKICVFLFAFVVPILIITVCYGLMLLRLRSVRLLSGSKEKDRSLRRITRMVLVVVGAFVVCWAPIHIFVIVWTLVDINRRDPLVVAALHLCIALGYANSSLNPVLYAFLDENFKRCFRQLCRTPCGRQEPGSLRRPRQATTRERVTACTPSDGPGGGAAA

[7] = biological target: T2, Mu-type opioid receptor; assay: (§3) Binding affinity of compound was measured against Opioid receptor mu 1 on electrically stimulated guinea pig ileal longitudinal muscle myenteric plexus (GPI)at 100 nM preparation using DAMGO as agonist; procedure, shortened: as §2
[8] = tested on: Mus musculus; assay: Compound was tested for antagonism of the antinociceptive effect of M opioid agonist, sc in mice in an acetic acid writhing assay in a control group; type: functional
Procedure, shortened: (§4)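 Mouse acetic acid writhing assay. Antagonist was given icv at 100 nmol in 5 μL saline, timed so its 60-min peak effect fell at the centre of the observation period. Agonists (M, EK, U50488H) were given sc at four dose levels to control and treated mice. ED50 ratio = treated ED50 / control ED50.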

[9] = tested on: Mus musculus; assay: Compound was tested for antagonism of the antinociceptive effect of U-50, 488H opioid agonist, sc in mice in an acetic acid writhing assay in a control group; type: functional; procedure, shortened: as §4
[10] = biological target: Mu-type opioid receptor (Cavia porcellus) (UniProt P97266); assay: as §3; procedure, shortened: as §2
Chain of Mu-type opioid receptor (Cavia porcellus) (P97266 whole entry): as the sequence (P97266 whole entry) above

[11] = biological target: Delta-type opioid receptor (Mus musculus) (UniProt P32300); assay: Binding affinity of compound was measured against Opioid receptor delta 1 in mouse vas deferens (MVD) smooth muscle preparation at 100 nM using DPDPE as standard agonist; procedure, shortened: as §2
[12] = biological target: Delta-type opioid receptor (Mus musculus) (UniProt P32300); assay: Maximal inhibition of compound was measured on Mouse vas deferens(MVD) preparation; type: functional
Procedure, shortened: (§5)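 Agonist activity at 1 μM on electrically stimulated guinea pig ileum and mouse vas deferens preparations. Maximal inhibition or stimulation was recorded, averaged over three determinations.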

[13] = biological target: Mu-type opioid receptor (Cavia porcellus) (UniProt P97266); assay: Maximal inhibition of compound was measured on guinea pig ileal longitudinal muscle (GPI) preparation at 1 uM concentration; type: functional, tissue-based; settings: Muscle tissue; procedure, shortened: as §5
[14] = tested on: Mus musculus; assay: Compound was tested for antagonism of the antinociceptive effect of EK opioid agonist, sc in mice in an acetic acid writhing assay in a control group; type: functional; procedure, shortened: as §4
[15] = biological target: Kappa-type opioid receptor (Cavia porcellus) (UniProt P41144); assay: Binding affinity of compound was measured against Opioid receptor kappa 1 on electrically stimulated guinea pig ileal longitudinal muscle myenteric plexus (GPI) at 100 nM preparation using EK as agonist; procedure, shortened: as §2
Chain of Kappa-type opioid receptor (Cavia porcellus) (P41144 whole entry): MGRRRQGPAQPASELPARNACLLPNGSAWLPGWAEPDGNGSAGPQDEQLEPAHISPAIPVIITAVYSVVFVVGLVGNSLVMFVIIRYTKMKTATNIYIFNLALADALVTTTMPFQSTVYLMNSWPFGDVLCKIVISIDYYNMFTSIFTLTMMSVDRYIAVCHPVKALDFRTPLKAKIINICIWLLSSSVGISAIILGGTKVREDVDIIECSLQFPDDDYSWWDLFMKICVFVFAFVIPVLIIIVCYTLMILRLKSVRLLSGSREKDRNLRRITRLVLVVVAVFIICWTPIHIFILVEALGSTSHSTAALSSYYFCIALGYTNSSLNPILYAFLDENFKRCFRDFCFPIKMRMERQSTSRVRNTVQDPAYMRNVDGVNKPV

[16] = biological target: Mu-type opioid receptor (Cavia porcellus) (UniProt P97266); assay: Binding affinity of compound was measured against Opioid receptor mu 1 on electrically stimulated guinea pig ileal longitudinal muscle myenteric plexus (GPI)at 100 nM preparation using M as agonist; procedure, shortened: as §2
[17] = tested on: Mus musculus; assay: Compound was tested for antagonism of the antinociceptive effect of U-50, 488H opioid agonist, sc in mice in an acetic acid writhing assay in a treated group(icv with 100 nmol of 2.HCl in 5 microL of saline); type: functional; procedure, shortened: as §4
[18] = biological target: Mu-type opioid receptor (Homo sapiens) (UniProt P35372); assay: Compound was tested for antagonist activity against mu opioid receptor on electrically stimulated guinea pig ileal longitudinal muscle myenteric plexus (GPI) at 100 nM using M as agonist ligand. IC50; type: functional; procedure, shortened: as §2
[19] = biological target: T1, Kappa-type opioid receptor; assay: (§6) Binding affinity of compound was measured against Opioid receptor kappa 1 on electrically stimulated guinea pig ileal longitudinal muscle myenteric plexus (GPI) at 100 nM preparation using U-50,488H as agonist; procedure, shortened: as §2
[20] = Compound was tested for antagonist activity against Opioid receptor delta 1 in mouse vas deferens (MVD) smooth muscle preparation at 100 nM using DADLE as agonist; type: functional; procedure, shortened: as §2
[21] = biological target: Kappa-type opioid receptor (Homo sapiens) (UniProt P41145); assay: Compound was tested for antagonist activity against kappa opioid receptor on electrically stimulated guinea pig ileal longitudinal muscle myenteric plexus (GPI) at 100 nM using U-50,488H as agonist ligand.; type: functional; procedure, shortened: as §2
Chain of Kappa-type opioid receptor (Homo sapiens) (P41145 whole entry): as the sequence (P41145 whole entry, looked up) above

[22] = tested on: Mus musculus; assay: Compound was tested for antagonism of the antinociceptive effect of M opioid agonist, sc in mice in an acetic acid writhing assay in a treated group(icv with 100 nmol of 2.HCl in 5 microL of saline); type: functional; procedure, shortened: as §4
[23] = biological target: Kappa-type opioid receptor (Cavia porcellus) (UniProt P41144); assay: as §6; procedure, shortened: as §2
[24] = tested on: Mus musculus; assay: compound was tested for antagonism of the antinociceptive effect of EK opioid agonist, sc in mice in an acetic acid writhing assay in a treated group(icv with 100 nmol of 2.HCl in 5 microL of saline); type: functional; procedure, shortened: as §4
[25] = biological target: Mu-type opioid receptor (Homo sapiens) (UniProt P35372); assay: Compound was tested for antagonist activity against mu opioid receptor on electrically stimulated guinea pig ileal longitudinal muscle myenteric plexus (GPI) at 100 nM using M as agonist ligand.; type: functional; procedure, shortened: as §2

T1 sequence (P41144 whole entry): as the sequence (P41144 whole entry) above

SMILES | Ki [1] [nM] | Ki [2] [nM] | Ratio [3] | Ratio [5] | Ke [6] [nM] | Ki [7] [nM] | Ke [10] [nM] | Activity [12] | Activity [13] | Ke [15] [nM] | Ke [16] [nM] | Ratio [18] | Ki [19] [nM] | Ratio [20] | Ke [23] [nM] | further results
Cn1c2c(c3c1[C@@H]1Oc4c(O)ccc5c4[C@@]14CCN(CC1CC1)[C@H](C5)[C@]4(O)C3)C[C@@]1(O)[C@H]3Cc4ccc(O)c5c4[C@@]1(CCN3CC1CC1)[C@H]2O5 [BINALTORPHIMINE] | 0.41 | 18 | 44 |  |  |  |  |  |  |  |  |  |  |  |  | 
Oc1ccc2c3c1O[C@H]1c4sc5c(c4C[C@@]4(O)[C@@H](C2)N(CC2CC2)CC[C@]314)C[C@@]1(O)[C@H]2Cc3ccc(O)c4c3[C@@]1(CCN2CC1CC1)[C@H]5O4 |  |  |  | 39 | 33 | 189 | > 103 | -26 | -17 | 2.6 | 41 | 3.5 | 1.4 | 4 | 3.1 | Ratio [4]: 1.9; ED50 [8]: 0.91 mg/kg; ED50 [9]: 1.5 mg/kg; Ke [11]: > 556 nM; ED50 [14]: 0.038 mg/kg; ED50 [17]: 11.2 mg/kg; Ratio [21]: 33; ED50 [22]: 5.4 mg/kg; ED50 [24]: 0.13 mg/kg
Oc1ccc2c3c1O[C@H]1C(SSC4=CC[C@@]5(O)[C@H]6Cc7ccc(O)c8c7[C@@]5(CCN6CC5CC5)[C@H]4O8)=CC[C@@]4(O)[C@@H](C2)N(CC2CC2)CC[C@]314 |  |  |  | 9.7 | 13.2 |  |  | 15 | 40 | 3.5 | 2.2 | 14.6 |  | 8.6 |  | 
O=C1C(=Cc2ccccc2)C[C@@]2(O)[C@H]3Cc4ccc(O)c5c4[C@@]2(CCN3CC2CC2)[C@H]1O5 |  |  |  | 2 | 2.9 |  |  | -35 | -8 | 100 | 8.3 | 13.1 |  | 35 |  | 
Oc1ccc2c3c1O[C@H]1C4=C(C[C@@]5(O)[C@@H](C2)N(CC2CC2)CC[C@]315)C(c1ccccc1)C1=C(O4)[C@@H]2Oc3c(O)ccc4c3[C@@]23CCN(CC2CC2)[C@H](C4)[C@]3(O)C1 | 10 | 29 | 11 | 39 | 36 |  |  | 9 | -24 | 2.6 | 39 |  |  | 3.8 |  | Ratio [25]: 3.6
Oc1ccc2c3c1O[C@H]1c4[nH]c5c(c4C[C@@]4(O)[C@@H](C2)N(CC2CC2)CC[C@]314)C[C@@]1(O)[C@H]2Cc3ccc(O)c4c3[C@@]1(CCN2CC1CC1)[C@H]5O4 [NORBINALTORPHIMINE] |  |  |  |  | 10.6 | 47 | 22 | 16 | 14 | 0.55 | 14 |  | 0.26 |  | 0.21 | 
